Active and inactive are the calls of the source. No cut-off for these calls is given here.
How the values were obtained:
Rattus norvegicus [1] = test: Antihypertensive activity in spontaneously hypertensive rat assessed as change in systolic blood pressure at 50 mg/kg, po up to 8 hrs by telemetry method; assay type: functional, organism-based; parameters: dose 50 mg/kg; conditions: Artery
Method in brief: (§1)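 Spontaneously hypertensive rats dosed orally at 50 mpk. Systolic and diastolic blood pressure, heart rate and pulse pressure recorded by telemetry over 8 h post dose.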

Rattus norvegicus [2] = test: Antihypertensive activity in spontaneously hypertensive rat assessed as change in diastolic blood pressure at 50 mg/kg, po up to 8 hrs by telemetry method; assay type: functional, organism-based; parameters: dose 50 mg/kg; conditions: Artery; method in brief: as §1
[3] = biological target: T1, Bifunctional epoxide hydrolase 2 (Homo sapiens, UniProt P34913); test: Inhibition of human soluble epoxide hydrolase
T1 sequence (P34913 whole entry): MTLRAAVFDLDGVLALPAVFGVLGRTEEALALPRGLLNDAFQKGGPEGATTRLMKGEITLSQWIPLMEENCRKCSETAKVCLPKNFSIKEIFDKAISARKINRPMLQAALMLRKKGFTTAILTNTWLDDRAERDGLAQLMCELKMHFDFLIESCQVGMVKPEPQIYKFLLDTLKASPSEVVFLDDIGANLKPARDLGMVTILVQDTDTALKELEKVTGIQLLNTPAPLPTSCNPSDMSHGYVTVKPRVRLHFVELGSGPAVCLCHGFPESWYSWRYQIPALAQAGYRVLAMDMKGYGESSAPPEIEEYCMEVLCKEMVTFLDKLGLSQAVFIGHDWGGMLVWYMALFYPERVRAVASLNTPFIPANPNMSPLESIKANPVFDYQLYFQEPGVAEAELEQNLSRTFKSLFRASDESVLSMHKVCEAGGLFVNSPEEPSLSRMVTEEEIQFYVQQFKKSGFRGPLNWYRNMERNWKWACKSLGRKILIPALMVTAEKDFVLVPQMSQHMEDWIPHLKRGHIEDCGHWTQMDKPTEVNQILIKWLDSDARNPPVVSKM

[4] = biological target: T2, Bifunctional epoxide hydrolase 2 (Rattus norvegicus, UniProt P80299); test: Inhibition of rat soluble epoxide hydrolase
T2 sequence (P80299 whole entry): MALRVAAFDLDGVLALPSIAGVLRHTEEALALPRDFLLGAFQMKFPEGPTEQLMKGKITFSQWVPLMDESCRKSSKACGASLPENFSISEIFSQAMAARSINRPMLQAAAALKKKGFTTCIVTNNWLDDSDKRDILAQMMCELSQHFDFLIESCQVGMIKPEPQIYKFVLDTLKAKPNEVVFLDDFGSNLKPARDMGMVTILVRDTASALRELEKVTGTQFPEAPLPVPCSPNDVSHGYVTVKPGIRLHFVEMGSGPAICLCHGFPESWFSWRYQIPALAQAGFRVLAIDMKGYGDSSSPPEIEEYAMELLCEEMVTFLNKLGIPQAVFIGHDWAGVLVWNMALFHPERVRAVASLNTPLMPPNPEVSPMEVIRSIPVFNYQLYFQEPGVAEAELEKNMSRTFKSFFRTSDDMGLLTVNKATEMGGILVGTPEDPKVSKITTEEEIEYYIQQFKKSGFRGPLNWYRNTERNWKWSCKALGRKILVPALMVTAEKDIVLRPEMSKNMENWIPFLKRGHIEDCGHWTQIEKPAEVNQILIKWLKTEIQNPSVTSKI

[5] = biological target: T1, Bifunctional epoxide hydrolase 2; test: Inhibition of human soluble epoxide hydrolase in HEK293 cells assessed as DHET production; assay type: cell-based
Method in brief: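 Whole-cell 14,15-DHET production assay in HEK293 cells, run with or without 10% human serum. Values come from one or two experiments, each in triplicate, with repeats within 20%.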

Epoxide hydrolase 1 = biological target: T3, Epoxide hydrolase 1 (Homo sapiens, UniProt P07099); test: Inhibition of human microsomal epoxide hydrolase
T3 sequence (P07099 whole entry): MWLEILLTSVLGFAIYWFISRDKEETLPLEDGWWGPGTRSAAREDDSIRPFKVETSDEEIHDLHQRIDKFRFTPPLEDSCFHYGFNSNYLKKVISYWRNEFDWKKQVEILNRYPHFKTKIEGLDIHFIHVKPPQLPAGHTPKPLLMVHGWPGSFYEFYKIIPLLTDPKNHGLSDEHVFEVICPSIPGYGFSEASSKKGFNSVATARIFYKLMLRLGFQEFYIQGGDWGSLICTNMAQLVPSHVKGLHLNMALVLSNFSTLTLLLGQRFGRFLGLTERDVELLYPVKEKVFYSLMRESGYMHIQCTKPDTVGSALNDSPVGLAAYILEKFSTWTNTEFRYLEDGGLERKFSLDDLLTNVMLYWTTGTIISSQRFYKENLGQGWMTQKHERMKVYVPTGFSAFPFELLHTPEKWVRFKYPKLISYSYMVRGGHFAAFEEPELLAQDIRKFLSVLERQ
Method in brief: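 Human mEH used as the counterscreen enzyme. Values come from one or two experiments, each in triplicate, with repeats within 20%.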

Cytochrome P450 2C9 = Cytochrome P450 2C9 (Homo sapiens, UniProt P11712); test: Inhibition of CYP2C9; assay type: ADME
Cytochrome P450 2D6 = Cytochrome P450 2D6 (Homo sapiens, UniProt P10635); test: Inhibition of CYP2D6; assay type: ADME
Cytochrome P450 3A4 = Cytochrome P450 3A4 (Homo sapiens, UniProt P08684); test: Inhibition of CYP3A4; assay type: ADME
[6] = biological target: Sodium channel protein type 5 subunit alpha (Homo sapiens, UniProt Q14524); test: Inhibition of Nav1.5 channel
Cytochrome P450 2C8 = biological target: T4, Cytochrome P450 2C8 (Homo sapiens, UniProt P10632); test: Inhibition of CYP2C8; assay type: ADME
T4 sequence (P10632 whole entry): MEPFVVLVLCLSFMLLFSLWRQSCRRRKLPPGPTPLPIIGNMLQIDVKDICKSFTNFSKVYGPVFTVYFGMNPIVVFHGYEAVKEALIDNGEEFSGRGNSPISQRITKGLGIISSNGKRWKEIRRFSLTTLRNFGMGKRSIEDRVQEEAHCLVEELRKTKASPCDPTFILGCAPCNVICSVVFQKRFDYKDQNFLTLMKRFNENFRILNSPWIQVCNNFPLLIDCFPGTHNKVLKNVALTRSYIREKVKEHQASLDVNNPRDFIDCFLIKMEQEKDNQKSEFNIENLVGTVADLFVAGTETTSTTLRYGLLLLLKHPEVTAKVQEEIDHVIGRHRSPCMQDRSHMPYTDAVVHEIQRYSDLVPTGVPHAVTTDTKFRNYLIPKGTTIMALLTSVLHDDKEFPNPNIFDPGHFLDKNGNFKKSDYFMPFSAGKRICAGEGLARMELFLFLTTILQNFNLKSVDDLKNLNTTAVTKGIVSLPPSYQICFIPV

Cytochrome P450 3A4, sequence (P08684 whole entry): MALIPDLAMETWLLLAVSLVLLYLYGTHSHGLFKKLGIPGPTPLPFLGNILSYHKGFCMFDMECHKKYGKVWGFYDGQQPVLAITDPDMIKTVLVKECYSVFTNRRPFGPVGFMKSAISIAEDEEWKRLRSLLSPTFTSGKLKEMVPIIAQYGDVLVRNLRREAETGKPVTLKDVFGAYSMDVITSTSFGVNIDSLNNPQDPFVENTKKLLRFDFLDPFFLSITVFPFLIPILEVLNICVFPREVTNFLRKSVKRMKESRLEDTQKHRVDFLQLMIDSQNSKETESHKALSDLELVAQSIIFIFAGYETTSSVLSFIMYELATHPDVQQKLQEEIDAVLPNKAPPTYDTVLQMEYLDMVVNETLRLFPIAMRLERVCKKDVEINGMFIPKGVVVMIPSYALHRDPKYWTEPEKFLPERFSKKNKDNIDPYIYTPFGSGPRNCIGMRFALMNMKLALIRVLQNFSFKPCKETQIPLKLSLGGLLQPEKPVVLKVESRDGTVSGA
Cytochrome P450 2C9, sequence (P11712 whole entry): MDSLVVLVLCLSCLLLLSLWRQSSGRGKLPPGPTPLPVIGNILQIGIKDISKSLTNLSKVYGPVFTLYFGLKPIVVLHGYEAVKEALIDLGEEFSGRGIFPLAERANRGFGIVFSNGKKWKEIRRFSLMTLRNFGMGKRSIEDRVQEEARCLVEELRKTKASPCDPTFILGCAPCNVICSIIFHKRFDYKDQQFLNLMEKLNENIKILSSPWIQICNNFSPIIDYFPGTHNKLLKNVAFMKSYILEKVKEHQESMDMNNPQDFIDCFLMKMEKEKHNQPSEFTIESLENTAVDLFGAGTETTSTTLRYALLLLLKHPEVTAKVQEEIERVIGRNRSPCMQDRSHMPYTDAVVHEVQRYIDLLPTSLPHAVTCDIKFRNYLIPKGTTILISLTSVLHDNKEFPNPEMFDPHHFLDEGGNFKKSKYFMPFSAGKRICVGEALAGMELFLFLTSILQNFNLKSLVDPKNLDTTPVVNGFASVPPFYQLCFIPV
Cytochrome P450 2D6, sequence (P10635 whole entry): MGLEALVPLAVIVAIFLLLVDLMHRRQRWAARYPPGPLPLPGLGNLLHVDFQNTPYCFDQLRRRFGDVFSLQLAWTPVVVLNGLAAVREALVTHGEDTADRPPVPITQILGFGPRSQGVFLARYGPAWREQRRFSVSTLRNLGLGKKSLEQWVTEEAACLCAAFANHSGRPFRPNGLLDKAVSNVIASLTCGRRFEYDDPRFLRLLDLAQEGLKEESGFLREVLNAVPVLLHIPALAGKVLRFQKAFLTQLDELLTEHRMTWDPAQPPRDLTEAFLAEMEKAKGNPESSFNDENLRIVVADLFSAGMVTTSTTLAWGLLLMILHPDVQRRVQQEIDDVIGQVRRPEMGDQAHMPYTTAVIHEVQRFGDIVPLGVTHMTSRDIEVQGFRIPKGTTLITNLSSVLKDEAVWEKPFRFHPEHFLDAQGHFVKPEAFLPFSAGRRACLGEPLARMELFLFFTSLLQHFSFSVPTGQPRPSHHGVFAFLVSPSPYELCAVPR
Sodium channel protein type 5 subunit alpha, sequence (Q14524 whole entry): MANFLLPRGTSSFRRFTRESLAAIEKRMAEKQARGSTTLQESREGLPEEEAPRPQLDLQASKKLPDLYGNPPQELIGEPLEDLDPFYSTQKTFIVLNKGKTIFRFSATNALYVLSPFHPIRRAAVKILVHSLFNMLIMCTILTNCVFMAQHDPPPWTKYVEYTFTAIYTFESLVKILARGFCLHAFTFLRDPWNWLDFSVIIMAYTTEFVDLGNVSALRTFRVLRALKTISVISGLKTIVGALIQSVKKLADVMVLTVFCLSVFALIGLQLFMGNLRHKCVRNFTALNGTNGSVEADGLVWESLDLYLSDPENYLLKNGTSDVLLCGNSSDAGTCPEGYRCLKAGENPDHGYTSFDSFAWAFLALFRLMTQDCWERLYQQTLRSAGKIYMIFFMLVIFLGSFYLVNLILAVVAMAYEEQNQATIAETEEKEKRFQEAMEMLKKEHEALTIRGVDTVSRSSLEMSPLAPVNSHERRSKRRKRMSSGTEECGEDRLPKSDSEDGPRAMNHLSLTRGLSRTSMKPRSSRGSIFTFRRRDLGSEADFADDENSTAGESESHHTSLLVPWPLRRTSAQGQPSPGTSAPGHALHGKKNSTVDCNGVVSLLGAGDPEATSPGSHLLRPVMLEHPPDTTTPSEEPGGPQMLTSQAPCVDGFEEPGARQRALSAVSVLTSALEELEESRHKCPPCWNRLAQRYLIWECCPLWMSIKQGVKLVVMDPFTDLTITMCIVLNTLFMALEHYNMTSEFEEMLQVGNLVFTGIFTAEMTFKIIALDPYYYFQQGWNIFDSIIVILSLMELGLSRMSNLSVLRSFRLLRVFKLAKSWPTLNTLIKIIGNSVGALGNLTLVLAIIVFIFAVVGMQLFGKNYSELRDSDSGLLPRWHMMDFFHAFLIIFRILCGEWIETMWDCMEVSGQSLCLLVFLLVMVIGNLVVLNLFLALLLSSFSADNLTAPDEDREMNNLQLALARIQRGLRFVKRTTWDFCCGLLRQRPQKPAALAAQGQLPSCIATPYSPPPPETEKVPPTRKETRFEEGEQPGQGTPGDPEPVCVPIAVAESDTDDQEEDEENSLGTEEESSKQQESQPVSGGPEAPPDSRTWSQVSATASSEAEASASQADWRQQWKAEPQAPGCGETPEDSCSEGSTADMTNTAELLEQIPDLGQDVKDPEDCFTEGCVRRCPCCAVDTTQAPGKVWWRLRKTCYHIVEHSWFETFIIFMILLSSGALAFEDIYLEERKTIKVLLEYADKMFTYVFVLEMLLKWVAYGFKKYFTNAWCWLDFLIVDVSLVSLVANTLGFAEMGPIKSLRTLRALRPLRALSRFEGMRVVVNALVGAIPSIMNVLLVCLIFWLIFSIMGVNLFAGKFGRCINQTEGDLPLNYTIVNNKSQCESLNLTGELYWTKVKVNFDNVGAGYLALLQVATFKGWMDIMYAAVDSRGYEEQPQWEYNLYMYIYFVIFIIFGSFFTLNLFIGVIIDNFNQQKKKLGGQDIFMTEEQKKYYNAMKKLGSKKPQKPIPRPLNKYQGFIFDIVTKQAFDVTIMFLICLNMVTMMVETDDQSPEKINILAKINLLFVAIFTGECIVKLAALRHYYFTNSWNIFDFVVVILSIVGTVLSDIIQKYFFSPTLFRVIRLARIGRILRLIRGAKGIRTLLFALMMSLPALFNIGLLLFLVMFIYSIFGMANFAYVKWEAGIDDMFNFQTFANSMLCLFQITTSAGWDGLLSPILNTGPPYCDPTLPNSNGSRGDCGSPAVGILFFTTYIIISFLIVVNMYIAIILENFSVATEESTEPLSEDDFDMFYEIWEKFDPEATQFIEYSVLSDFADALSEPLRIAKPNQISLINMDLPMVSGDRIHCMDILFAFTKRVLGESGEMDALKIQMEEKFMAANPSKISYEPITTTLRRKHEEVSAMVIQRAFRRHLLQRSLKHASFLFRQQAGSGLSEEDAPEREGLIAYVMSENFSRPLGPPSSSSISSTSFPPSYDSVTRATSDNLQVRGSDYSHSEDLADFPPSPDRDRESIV

## O=C(O)CCC1(c2ccccc2)CCCN(C(=O)Nc2ccc(Cl)cc2)C1 (stereo in doubt) [listing 1 of 2 here]
Rattus norvegicus [1]
  Activity: inactive
Rattus norvegicus [2]
  Activity: inactive

## O=C(O)CCC1(c2ccccc2)CCCN(C(=O)Nc2ccc(Cl)cc2)C1 (stereo in doubt) [listing 2 of 2 here]
[3]
  IC50: 5 nM
[4]
  IC50: 69 nM
[5]
  IC50: 2 nM
Epoxide hydrolase 1
  IC50: > 100 µM
Cytochrome P450 2C9
  IC50: > 100 µM
Cytochrome P450 2D6
  IC50: > 100 µM
Cytochrome P450 3A4
  IC50: > 100 µM
[6]
  IC50: > 10 µM
Cytochrome P450 2C8
  IC50: 65 µM
